Measurements from ChEMBL document CHEMBL1132972, “Pyrrolidine inhibitors of human cytosolic phospholipase A(2)” (J Med Chem, 2000).
pIC50: −log10 of the molar value.

How the values were obtained:
[1] = biological target: T1, Cytosolic phospholipase A2 (Homo sapiens, UniProt P47712); assay: Inhibition of Human cPLA2 alpha using Enzyme assay(PC/DOG assay)
T1 sequence (P47712 whole entry): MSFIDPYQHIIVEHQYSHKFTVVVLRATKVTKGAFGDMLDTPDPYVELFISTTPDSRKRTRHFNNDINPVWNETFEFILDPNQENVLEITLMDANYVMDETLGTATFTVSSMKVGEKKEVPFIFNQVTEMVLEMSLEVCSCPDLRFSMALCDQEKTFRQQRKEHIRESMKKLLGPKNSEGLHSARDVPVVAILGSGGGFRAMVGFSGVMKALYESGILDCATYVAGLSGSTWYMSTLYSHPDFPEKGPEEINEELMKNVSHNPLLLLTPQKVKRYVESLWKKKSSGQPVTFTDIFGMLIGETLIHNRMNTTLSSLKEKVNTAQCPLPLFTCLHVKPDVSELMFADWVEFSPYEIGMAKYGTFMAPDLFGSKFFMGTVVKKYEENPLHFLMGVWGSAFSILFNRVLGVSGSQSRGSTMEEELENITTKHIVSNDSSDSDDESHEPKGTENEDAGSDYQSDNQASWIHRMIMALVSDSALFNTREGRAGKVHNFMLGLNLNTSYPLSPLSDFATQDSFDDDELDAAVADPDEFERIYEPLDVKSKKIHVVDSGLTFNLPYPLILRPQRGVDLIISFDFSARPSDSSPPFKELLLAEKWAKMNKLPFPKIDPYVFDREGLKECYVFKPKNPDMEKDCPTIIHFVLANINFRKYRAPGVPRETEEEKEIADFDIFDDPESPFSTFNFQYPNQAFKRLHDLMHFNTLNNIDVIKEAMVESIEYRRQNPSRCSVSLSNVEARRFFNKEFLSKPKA

THP-1 [2] = assay: Inhibition of arachidonic acid production from THP-1 cells stimulated with A-23187 using cellular assay; assay type: functional, cell-based; conditions: Homo sapiens
Summary of the method: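 DMSO-differentiated THP-1 cells (1.3% DMSO for 2 days in RPMI 1640/10% FCS), washed with PBS, held in Hanks' saline pH 7.6 plus 0.1% BSA. Preincubated with inhibitor 15 min at 37 °C, then stimulated with 3 µM calcium ionophore A23187 for 20 min at 37 °C. Arachidonic acid release measured; IC50, mean ± SD, n=3 independent determinations.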

THP-1 [3] = assay: Effect on production of eicosanoids from THP-1 cells stimulated with A-23187 using cellular assay on PGE-2; assay type: functional, cell-based; conditions: Homo sapiens
Summary of the method: (§1)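 THP-1 cells grown in RPMI 1640 with 10% FCS, differentiated with 1.3% DMSO for 2 days, PBS-washed, suspended in Hanks' saline pH 7.6 with 0.1% BSA. Inhibitor preincubation 15 min at 37 °C, then 3 µM A23187 for 20 min at 37 °C. Stopped on ice; supernatant LTC4 and PGE2 measured by radio immunoassay and enzyme immunoassay. IC50, mean ± SD of three independent determinations.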

THP-1 [4] = assay: Effect of pyrrolidine derivatives on production of eicosanoids from THP-1 cells stimulated with A-23187 using cellular assay on LTC-4; assay type: functional, cell-based; conditions: Homo sapiens; summary of the method: as §1
THP-1 [5] = assay: Effect of pyrrolidine derivatives on production of eicosanoids from THP-1 cells stimulated with A-23187 using cellular assay on PGE-2, LTC-4; assay type: functional, cell-based; conditions: Homo sapiens; summary of the method: as §1
THP-1 [6] = assay: Effect on production of eicosanoids from THP-1 cells stimulated with A-23187 using cellular assay on PGE-2, LTC-4; assay type: functional, cell-based; conditions: Homo sapiens; summary of the method: as §1

Row | Compound | pIC50 [1] | pIC50 (THP-1 [2]) | pIC50 (THP-1 [3]) | pIC50 (THP-1 [4]) | pIC50 (THP-1 [5]) | pIC50 (THP-1 [6])
1 | O=C1NC(=O)/C(=C/c2ccc(C(=O)NC[C@@H]3C[C@@H](OCc4ccccc4-c4ccccc4)CN3C(=O)c3ccc(C(=O)c4ccccc4)cc3)cc2)S1 | < 5.00 | 5.26 |  |  |  | 
2 | O=C1NC(=O)/C(=C/c2ccc(C(=O)NC[C@@H]3C[C@@H](OCc4ccccc4-c4ccccc4)CN3C(=O)c3ccccc3C(=O)c3ccc(F)cc3F)cc2)S1 | 7.31 | 6.64 |  |  |  | 
3 | O=C1NC(=S)S/C1=C\c1ccc(C(=O)NC[C@@H]2C[C@@H](SCc3ccccc3-c3ccccc3)CN2C(=O)c2ccccc2C(=O)c2ccc(F)cc2)cc1 | 7.14 | 6.40 |  |  |  | 
4 | O=C1NC(=O)/C(=C/c2ccc(C(=O)NC[C@@H]3C[C@@H](SCc4ccccc4-c4ccccc4)CN3C(=O)c3ccccc3C(=O)c3ccc(F)cc3)cc2)S1 |  | 6.60 |  |  |  | 
5 | CC(C)Cc1cccc(Br)c1O[C@@H]1C[C@@H](CNC(=O)c2ccc(/C=C3\SC(=O)NC3=O)cc2)N(C(=O)c2ccccc2C(=O)c2ccc(F)cc2)C1 | 7.42 | 6.52 |  |  |  | 
6 | O=C1NC(=O)/C(=C/c2ccc(C(=O)NC[C@@H]3C[C@@H](OCc4ccccc4-c4ccccc4)CN3C(=O)c3cccc(C(=O)c4ccccc4)c3)cc2)S1 | < 5.00 | 5.23 |  |  |  | 
7 | O=C1NC(=O)/C(=C/c2ccc(C(=O)NC[C@@H]3C[C@@H](OCc4ccccc4-c4ccccc4)CN3C(=O)c3ccccc3C(=O)c3ccccc3)cc2)S1 | 6.78 | 6.17 | 6.39 | 6.43 |  | 
8 | O=C1NC(=O)/C(=C/c2ccc(C(=O)NC[C@@H]3C[C@@H](Oc4ccccc4-c4ccccc4)CN3C(=O)c3ccccc3C(=O)c3ccc(F)cc3)cc2)S1 |  | 6.51 | 6.68 |  |  | 
9 | O=C1NC(=S)S/C1=C\c1ccc(C(=O)NC[C@@H]2C[C@@H](OCc3ccccc3-c3ccccc3)CN2C(=O)c2ccccc2C(=O)c2ccc(F)cc2)cc1 | 7.05 | 6.15 |  |  |  | 
10 | O=C1NC(=S)S/C1=C\c1ccc(C(=O)NC[C@@H]2C[C@@H](Oc3ccccc3-c3ccccc3)CN2C(=O)c2ccccc2C(=O)c2ccc(F)cc2)cc1 | 7.08 | 6.18 |  |  |  | 
11 | O=C1NC(=O)/C(=C/c2ccc(C(=O)NC[C@@H]3C[C@@H](OCc4ccccc4-c4ccccc4)CN3C(=O)c3ccccc3C(=O)c3ccc(F)cc3)cc2)S1 | 7.11 | 6.49 |  |  | 6.59 | 6.59
12 | COc1ccc2c(c1)c(CC(=O)O)c(C)n2C(=O)c1ccc(Cl)cc1 [INDOMETHACIN] |  | < 5.00 |  |  | < 5.00 | 8.44

The next compounds have a higher pIC50 (THP-1 [2]) than those just listed; values first:

Row | pIC50 [1] | pIC50 (THP-1 [2]) | pIC50 (THP-1 [3]) | pIC50 (THP-1 [4]) | pIC50 (THP-1 [5]) | pIC50 (THP-1 [6]) | Compound
13 | 7.66 | 6.66 |  |  |  |  | CC(C)Cc1cccc(Br)c1O[C@@H]1C[C@@H](CNC(=O)c2ccc(/C=C3\SC(=O)NC3=O)cc2)N(C(=O)c2ccccc2C(=O)c2ccc(F)cc2F)C1
14 | 7.68 | 6.74 |  |  |  |  | CC(C)CN(Cc1ccccc1-c1ccccc1)[C@@H]1C[C@@H](CNC(=O)c2ccc(/C=C3\SC(=O)NC3=O)cc2)N(C(=O)c2ccccc2C(=O)c2ccc(F)cc2)C1
15 | 8.28 | 7.04 |  |  |  |  | CC(C)Cc1cccc(-c2ccccc2C(C)C)c1O[C@@H]1C[C@@H](CNC(=O)c2ccc(/C=C3\SC(=O)NC3=O)cc2)N(C(=O)c2ccccc2C(=O)c2ccc(F)cc2)C1
16 | 8.68 | 7.26 |  |  |  |  | CC(C)Cc1cccc(-c2ccccc2C(C)C)c1O[C@@H]1C[C@@H](CNC(=O)c2ccc(/C=C3\SC(=O)NC3=O)cc2)N(C(=O)c2ccccc2C(=O)c2ccc(F)cc2F)C1
17 |  | 7.28 |  |  |  |  | CC(C)CN(Cc1ccccc1-c1ccccc1)[C@@H]1C[C@@H](CNC(=O)/C=C/c2ccc(/C=C3\SC(=O)NC3=O)cc2)N(C(=O)c2ccccc2C(=O)c2ccc(F)cc2)C1
18 | 8.21 | 7.33 |  |  |  |  | CC(C)CN(Cc1ccccc1-c1ccccc1)[C@@H]1C[C@@H](CNC(=O)c2ccc(/C=C3\SC(=O)NC3=O)cc2)N(C(=O)c2ccccc2C(=O)c2ccc(F)cc2F)C1
19 |  | 7.66 |  |  | 7.89 | 7.51 | CC(C)CN(Cc1ccccc1-c1ccccc1)[C@@H]1C[C@@H](CNC(=O)/C=C/c2ccc(/C=C3\SC(=O)NC3=O)cc2)N(C(=O)c2ccccc2C(=O)c2ccc(F)cc2F)C1
